Results as given in ChEMBL document CHEMBL2040794, “Synthesis and structure-activity analysis of new phosphonium salts with potent activity against African trypanosomes” (J Med Chem, 2012).
Calls of active or inactive are those of the source. The rule behind the calls is not given here.

Key:
[1] = test system: Trypanosoma brucei brucei; assay: Antitrypanosomal activity against diminazene aceturate-resistant TbAT1 gene-deficient Trypanosoma brucei brucei AT1-KO assessed as decrease in viability at 15 times EC50 after 8 hrs by propidium iodide staining-based fluorescence microscopic analysis; assay type: functional, organism-based
Procedure, shortened: (§1)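 Trypanosomes at 5 × 10⁵ cells/well in HMI-9 with 10% FBS and 9 μM propidium iodide, with compound at a range of concentrations. Fluorescence (ex 544, em 620 nm) was read every 2 min for 250 cycles (>8 h) at 37 °C and 5% CO2. All three strains ran in parallel on one plate, with drug-free controls.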

[2] = Cytotoxicity against human HEK cells after 3 days by alamar blue assay; assay type: cell-based, HEK293; conditions: Homo sapiens, HEK293, 72 h
Procedure, shortened: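 Human embryonic kidney cells tested by resazurin (Alamar blue) assay: 48 h with compound, then 24 h more after dye addition, single reading; EC₅₀ derived.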

[3] = test system: Trypanosoma brucei brucei; assay: Resistance factor, ratio of EC50 for diminazene-, pentamidine-, and melaminophenyl arsenical-resistant HAPT1-deficient Trypanosoma brucei brucei B48 to EC50 for wild type Trypanosoma brucei brucei Lister 427; assay type: functional
Procedure, shortened: (§2)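 Resistance factor is the EC50 in the resistant line (TbAT1-KO or B48) divided by the EC50 in wild-type s427. […] Resistant and wild-type EC50s were compared by Student t-test.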

[4] = Inhibition of Trypanosoma brucei brucei HAPT1 assessed as [3H]-pentamidine uptake after 60 secs by scintillation counting
Procedure, shortened: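 HAPT1 transport: late-log T. b. brucei grown in HMI-9 + 10% FBS, washed into HEPES/bicarbonate assay buffer with 14 mM glucose, pH 7.3. [³H]-pentamidine at 30 nM final for 60 s with inhibitor; stopped with 2 mM ice-cold unlabeled pentamidine and spin through oil. Scintillation counting, sigmoid fit for Ki; triplicates, ≥3 independent experiments.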

[5] = test system: Trypanosoma brucei brucei; assay: Antitrypanosomal activity against wild type Trypanosoma brucei brucei Lister 427 after 3 days by alamar blue assay; assay type: functional, organism-based; conditions: Trypanosoma brucei, Lister 427, 72 h
Procedure, shortened: (§3)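 Bloodstream-form T. b. brucei (wild-type s427; TbAT1-KO, made from s427 by TbAT1 deletion; B48, selected from TbAT1-KO in vitro on pentamidine, lacking functional HAPT1). Cells were exposed to compound for 48 h, then resazurin (Alamar blue) was added for a further 24 h. A single fluorescence reading gave EC50.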

[6] = test system: Trypanosoma brucei rhodesiense; assay: Antitrypanosomal activity against Trypanosoma brucei rhodesiense STIB900 infected in rat L6 cells after 72 hrs by alamar blue assay; assay type: functional, organism-based; conditions: Trypanosoma brucei, STIB900, 72 h
[7] = test system: Trypanosoma brucei brucei; assay: Antitrypanosomal activity against diminazene aceturate-resistant TbAT1 gene-deficient Trypanosoma brucei brucei AT1-KO after 3 days by alamar blue assay; assay type: functional, organism-based; conditions: Trypanosoma brucei, AT1-KO, 72 h; procedure, shortened: as §3
[8] = Selectivity index, ratio of EC50 for rat L6 cells to EC50 for Trypanosoma brucei rhodesiense STIB900; assay type: toxicity, cell-based; conditions: L6 cells, read-out: Ratio EC50
Procedure, shortened: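 Ratio of EC₅₀ in L6 cells to EC₅₀ against T. b. rhodesiense STIB900, both from Alamar blue assays.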

[9] = test system: Trypanosoma brucei brucei; assay: Antitrypanosomal activity against wild type Trypanosoma brucei brucei Lister 427 assessed as decrease in viability at > 3.3 uM after 8 hrs by propidium iodide staining-based fluorescence microscopic analysis; assay type: functional, organism-based
Procedure, shortened: (§4)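 Real-time propidium iodide integrity assay: 5 × 10⁵ trypanosomes per well in HMI-9 plus 10% FBS containing 9 μM PI, 37 °C, 5% CO₂. Fluorescence read on a plate fluorimeter (ex 544/em 620 nm) every 2 min for 250 cycles, more than 8 h. Strains run in parallel on one plate.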

[10] = test system: Trypanosoma brucei brucei; assay: Antitrypanosomal activity against wild type Trypanosoma brucei brucei Lister 427 assessed as decrease in viability at 70 to 120 times EC50 after 8 hrs by propidium iodide staining-based fluorescence microscopic analysis; assay type: functional, organism-based; procedure, shortened: as §4
[11] = test system: Trypanosoma brucei brucei; assay: Antitrypanosomal activity against diminazene-, pentamidine-, and melaminophenyl arsenical-resistant HAPT1-deficient Trypanosoma brucei brucei B48 after 3 days by alamar blue assay; assay type: functional, organism-based; conditions: Trypanosoma brucei, B48, 72 h; procedure, shortened: as §3
L6 = assay: Cytotoxicity against rat L6 cells after 72 hrs by alamar blue assay; assay type: cell-based; conditions: Rattus norvegicus, L6, 72 h
[12] = Selectivity index, ratio of EC50 for human HEK cells to EC50 for wild type Trypanosoma brucei brucei Lister 427; assay type: toxicity, cell-based, HEK293; conditions: HEK cells, read-out: Ratio EC50
Procedure, shortened: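 Ratio of EC₅₀ in HEK cells to EC₅₀ in wild-type T. b. brucei s427, both from resazurin assays.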

[13] = test system: Trypanosoma brucei brucei; assay: Resistance factor, ratio of EC50 for diminazene aceturate-resistant TbAT1 gene-deficient Trypanosoma brucei brucei AT1-KO to EC50 for wild type Trypanosoma brucei brucei Lister 427; assay type: functional; procedure, shortened: as §2
[14] = Inhibition of Trypanosoma brucei brucei LAPT1 assessed as [3H]-pentamidine uptake after 120 secs by scintillation counting
Procedure, shortened: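 LAPT1 transport: late-log trypanosomes from HMI-9/10% FBS culture washed into pH 7.3 HEPES-bicarbonate-glucose buffer; 1 μM final [³H]-pentamidine uptake over 120 s with competitor. Uptake terminated with 2 mM ice-cold pentamidine and oil centrifugation; counted by scintillation, Ki from sigmoid curves; triplicate, at least three separate occasions.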

[15] = test system: Trypanosoma brucei brucei; assay: (§5) Antitrypanosomal activity against diminazene-, pentamidine-, and melaminophenyl arsenical-resistant HAPT1-deficient Trypanosoma brucei brucei B48 harboring HAPT mutant gene assessed as decrease in viability at > 3.3 uM after 8 hrs by propidium iodide staining-based fluorescence microscopic analysis; assay type: functional, organism-based; procedure, shortened: as §1
[16] = test system: Trypanosoma brucei brucei; assay: as §5, with “15 times EC50” for “> 3.3 uM”; assay type: functional, organism-based; procedure, shortened: as §1
[17] = test system: Trypanosoma brucei brucei; assay: Antitrypanosomal activity against diminazene aceturate-resistant TbAT1 gene-deficient Trypanosoma brucei brucei AT1-KO assessed as decrease in viability at > 3.3 uM after 8 hrs by propidium iodide staining-based fluorescence microscopic analysis; assay type: functional, organism-based; procedure, shortened: as §1
[18] = test system: Trypanosoma brucei brucei; assay: Antitrypanosomal activity against wild type Trypanosoma brucei brucei Lister 427 assessed as decrease in viability at >700 times EC50 after 8 hrs by propidium iodide staining-based fluorescence microscopic analysis; assay type: functional, organism-based; procedure, shortened: as §4
[19] = test system: Trypanosoma brucei brucei; assay: Antitrypanosomal activity against Trypanosoma brucei brucei bloodstream forms assessed as decrease in cell count at 0.25 uM treated for 48 hrs followed by washout after 4 hrs measured after 44 hrs by hemocytometric analysis; assay type: functional, organism-based
Procedure, shortened: (§6)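 T. b. brucei bloodstream forms seeded at 10⁵ cells/mL with 0.25 μM compound; drug removed by centrifugation (1100g) after 30 min or 4 h and cells resuspended in drug-free fresh medium, or fresh medium still containing 0.25 μM compound; drug-free control run alongside. Growth followed over 48 h by microscopic hemocytometer counts in triplicate, averages reported.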

[20] = test system: Trypanosoma brucei brucei; assay: Antitrypanosomal activity against Trypanosoma brucei brucei bloodstream forms assessed as decrease in cell count at 0.25 uM treated for 48 hrs followed by washout after 30 mins and measured after 48 hrs by hemocytometric analysis; assay type: functional, organism-based; procedure, shortened: as §6
[21] = test system: Trypanosoma brucei brucei; assay: Antitrypanosomal activity against Trypanosoma brucei brucei bloodstream forms assessed as decrease in cell count at 0.25 uM treated for 48 hrs followed by washout after 4 hrs by hemocytometric analysis; assay type: functional, organism-based; procedure, shortened: as §6
[22] = test system: Trypanosoma brucei brucei; assay: Antitrypanosomal activity against Trypanosoma brucei brucei bloodstream forms assessed as decrease in cell count at EC50 after 36 hrs by hemocytometric analysis; assay type: functional, organism-based
Procedure, shortened: (§7)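 Bloodstream-form T. b. brucei cultures started at 10⁵ cells/mL, with or without a range of compound concentrations (0.05, 0.25, 1 μM for the example shown) present continuously. Cell density tracked over 48 h by manual hemocytometer counts done in triplicate; mean values plotted.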

[23] = test system: Trypanosoma brucei brucei; assay: Antitrypanosomal activity against Trypanosoma brucei brucei bloodstream forms assessed as decrease in cell count at 2 times EC50 after 12 hrs by hemocytometric analysis; assay type: functional, organism-based; procedure, shortened: as §7

| SMILES | EC50 [2] [nM] | Ratio EC50 [3] | Ki [4] [nM] | EC50 [5] [nM] | EC50 [6] [nM] | EC50 [7] [nM] | selectivity ratio [8] | EC50 [11] [nM] | EC50 (L6) [nM] | selectivity ratio [12] | Ratio EC50 [13] | Ki [14] [nM] | Activity [19] | Activity [20] | Activity [21] | also measured |
| --- | --- | --- | --- | --- | --- | --- | --- | --- | --- | --- | --- | --- | --- | --- | --- | --- |
| CCCCC[P+](CCCCC)(CCCCC)Cc1ccc(C(=O)c2ccc(C[P+](CCCCC)(CCCCC)CCCCC)cc2)cc1.[Br-].[Br-] | 66800 | 0.9 | 5200 | 200 | 289 | 170 | 30 | 180 | 8700 | 338 | 0.8 | 2200 |  |  |  | Activity [1]: Active; Activity [9]: Active; Activity [10]: Active; Activity [15]: Active; Activity [16]: Active; Activity [17]: Active |
| Cc1ccc(C[P+](c2ccccc2)(c2ccccc2)c2ccccc2)cc1 |  |  |  |  |  |  |  |  |  |  |  |  |  |  |  | Activity [18]: Active |
| CCCCCC[P+](CCCCCC)(CCCCCC)Cc1ccc(Cc2ccc(C[P+](CCCCCC)(CCCCCC)CCCCCC)cc2)cc1.[Br-].[Br-] | 18100 | 1.2 |  | 33 | 180 | 33 | 5 | 39 | 964 | 543 | 1 | 9500 | Active | inactive | Active |  |
| CCCCCC[P+](CCCCCC)(CCCCCC)Cc1ccc(Oc2ccc(C[P+](CCCCCC)(CCCCCC)CCCCCC)cc2)cc1.[Br-].[Br-] | 22100 | 1.1 | 53000 | 37 | 109 | 45 | 9 | 41 | 1030 | 593 | 1.2 | 7200 | Active | inactive | Active | Activity [22]: Active; Activity [23]: Active |
| Cc1ccc([P+](Cc2ccc(Oc3ccc(C[P+](c4ccc(C)cc4)(c4ccc(C)cc4)c4ccc(C)cc4)cc3)cc2)(c2ccc(C)cc2)c2ccc(C)cc2)cc1.[Br-].[Br-] | 85700 | 0.8 |  | 24 | 170 | 25 | 14 | 21 | 2340 | 3570 | 1 |  | Active | inactive | Active |  |
